Tests used:
[1] = target: Tyrosine-protein kinase SYK (Homo sapiens) (UniProt P43405); assay: Inhibition of SYK assessed as residual activity at 0.1 uM by Cherenkov counting relative to control in presence of 20 uM ATP
Procedure, shortened: (§1)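 Single-concentration screen at 0.1 μM in a 76-kinase panel. ATP for each kinase was set near its Km for ATP. Residual activity is given as a percentage of control assays without compound, mean of n = 3 ± SD.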

[2] = Inhibition of VEGFR assessed as residual activity at 0.1 uM by Cherenkov counting relative to control in presence of 20 uM ATP; procedure, shortened: as §1
[3] = target: Mitogen-activated protein kinase 11 (Homo sapiens) (UniProt Q15759); assay: Inhibition of p38beta at 0.1 uM by Cherenkov counting; procedure, shortened: as §1
Sequence of Mitogen-activated protein kinase 11 (Homo sapiens) (Q15759 whole entry): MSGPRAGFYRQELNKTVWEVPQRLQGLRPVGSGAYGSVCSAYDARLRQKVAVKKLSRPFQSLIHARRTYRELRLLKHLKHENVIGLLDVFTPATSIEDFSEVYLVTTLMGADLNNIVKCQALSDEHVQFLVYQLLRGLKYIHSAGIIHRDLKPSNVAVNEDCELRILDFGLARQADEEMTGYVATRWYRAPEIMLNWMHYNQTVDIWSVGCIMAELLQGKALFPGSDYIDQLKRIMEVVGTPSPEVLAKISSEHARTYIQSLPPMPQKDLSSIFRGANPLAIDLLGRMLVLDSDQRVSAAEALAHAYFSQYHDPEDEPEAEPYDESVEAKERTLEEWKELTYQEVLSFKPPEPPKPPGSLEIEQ

[4] = target: Tyrosine-protein kinase Yes (Homo sapiens) (UniProt P07947); assay: Inhibition of YES1 at 0.1 uM by Cherenkov counting in presence of 20 uM ATP; procedure, shortened: as §1
Sequence of Tyrosine-protein kinase Yes (Homo sapiens) (P07947 2-543 limits assumed): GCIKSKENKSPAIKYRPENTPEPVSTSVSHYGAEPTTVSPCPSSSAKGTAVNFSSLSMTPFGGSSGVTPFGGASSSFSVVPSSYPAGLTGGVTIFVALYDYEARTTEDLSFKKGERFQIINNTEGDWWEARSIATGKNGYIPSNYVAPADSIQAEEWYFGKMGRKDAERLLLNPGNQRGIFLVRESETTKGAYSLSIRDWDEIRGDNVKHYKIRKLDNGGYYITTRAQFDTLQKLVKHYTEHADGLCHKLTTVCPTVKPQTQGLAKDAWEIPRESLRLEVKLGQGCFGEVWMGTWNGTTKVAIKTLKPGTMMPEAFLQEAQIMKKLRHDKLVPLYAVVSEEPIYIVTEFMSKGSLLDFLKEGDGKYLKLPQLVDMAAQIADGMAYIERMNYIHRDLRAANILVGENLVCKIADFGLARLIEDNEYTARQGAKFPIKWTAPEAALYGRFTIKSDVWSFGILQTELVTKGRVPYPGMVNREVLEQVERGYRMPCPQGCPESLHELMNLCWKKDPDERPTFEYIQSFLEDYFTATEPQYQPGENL

[5] = target: Mitogen-activated protein kinase 12 (Homo sapiens) (UniProt P53778); assay: Inhibition of p38-gamma assessed as residual activity at 0.1 uM by Cherenkov counting relative to control; procedure, shortened: as §1
Sequence of Mitogen-activated protein kinase 12 (Homo sapiens) (P53778 whole entry): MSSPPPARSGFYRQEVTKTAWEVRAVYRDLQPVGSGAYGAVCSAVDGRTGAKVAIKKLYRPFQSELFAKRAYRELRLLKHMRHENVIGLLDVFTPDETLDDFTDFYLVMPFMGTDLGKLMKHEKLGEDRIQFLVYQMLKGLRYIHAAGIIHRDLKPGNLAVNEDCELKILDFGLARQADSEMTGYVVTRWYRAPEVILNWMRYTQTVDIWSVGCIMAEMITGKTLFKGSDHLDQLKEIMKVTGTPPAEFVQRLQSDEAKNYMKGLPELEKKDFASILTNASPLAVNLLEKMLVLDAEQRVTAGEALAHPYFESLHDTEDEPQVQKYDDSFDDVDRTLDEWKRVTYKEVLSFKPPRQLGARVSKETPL

[6] = target: Protein kinase C alpha type (Homo sapiens) (UniProt P17252); assay: Inhibition of PKCalpha assessed as residual activity at 0.1 uM by Cherenkov counting relative to control in presence of 20 uM ATP; procedure, shortened: as §1
[7] = target: Ribosomal protein S6 kinase alpha-5 (Homo sapiens) (UniProt O75582); assay: Inhibition of MSK1 assessed as residual activity at 0.1 uM by Cherenkov counting relative to control in presence of 20 uM ATP
Sequence of Ribosomal protein S6 kinase alpha-5 (Homo sapiens) (O75582 whole entry, looked up): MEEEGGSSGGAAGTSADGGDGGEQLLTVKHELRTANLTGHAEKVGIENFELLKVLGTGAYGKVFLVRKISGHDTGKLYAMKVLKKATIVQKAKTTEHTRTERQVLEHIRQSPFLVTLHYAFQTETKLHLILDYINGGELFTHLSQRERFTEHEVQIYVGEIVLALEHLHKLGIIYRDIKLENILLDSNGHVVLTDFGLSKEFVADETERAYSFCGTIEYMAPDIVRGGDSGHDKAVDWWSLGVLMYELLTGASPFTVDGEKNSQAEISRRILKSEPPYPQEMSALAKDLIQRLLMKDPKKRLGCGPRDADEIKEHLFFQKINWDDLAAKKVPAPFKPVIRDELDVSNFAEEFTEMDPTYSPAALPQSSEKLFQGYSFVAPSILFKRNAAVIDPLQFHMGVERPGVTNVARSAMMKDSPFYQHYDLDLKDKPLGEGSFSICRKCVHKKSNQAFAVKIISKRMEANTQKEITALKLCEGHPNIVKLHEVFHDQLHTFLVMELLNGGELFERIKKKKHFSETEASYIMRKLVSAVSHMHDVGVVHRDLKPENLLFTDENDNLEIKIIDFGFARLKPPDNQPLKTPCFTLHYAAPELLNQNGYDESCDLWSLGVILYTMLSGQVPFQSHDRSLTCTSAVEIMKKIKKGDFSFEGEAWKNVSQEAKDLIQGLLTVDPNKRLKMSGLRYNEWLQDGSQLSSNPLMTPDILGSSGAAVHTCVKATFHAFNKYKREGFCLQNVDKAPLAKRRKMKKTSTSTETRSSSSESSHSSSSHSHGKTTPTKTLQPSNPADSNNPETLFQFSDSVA
Procedure, shortened: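 Single-concentration selectivity screen at 0.1 μM against a panel of 76 protein kinases. Each kinase was run at an ATP level approximating its Km for ATP. Output is mean residual activity as % of the control assay without compound, n = 3 ± SD.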

[8] = target: Calcium/calmodulin-dependent protein kinase type 1 (Homo sapiens) (UniProt Q14012); assay: Inhibition of CAMK1 assessed as residual activity at 0.1 uM by Cherenkov counting relative to control in presence of 50 uM ATP
Sequence of Calcium/calmodulin-dependent protein kinase type 1 (Homo sapiens) (Q14012 whole entry, looked up): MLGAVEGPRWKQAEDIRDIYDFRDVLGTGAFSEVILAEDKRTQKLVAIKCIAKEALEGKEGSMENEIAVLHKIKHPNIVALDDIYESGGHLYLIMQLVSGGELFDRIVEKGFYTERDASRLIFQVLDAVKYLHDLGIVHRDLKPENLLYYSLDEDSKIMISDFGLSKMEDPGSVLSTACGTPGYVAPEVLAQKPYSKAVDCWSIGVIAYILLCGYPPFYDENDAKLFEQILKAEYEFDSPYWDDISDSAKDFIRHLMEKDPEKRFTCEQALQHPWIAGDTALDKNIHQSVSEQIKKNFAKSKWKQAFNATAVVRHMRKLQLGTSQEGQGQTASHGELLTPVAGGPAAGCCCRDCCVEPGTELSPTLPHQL
Procedure, shortened: (§2)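 Single-concentration screen at 0.1 µM across a panel of 76 protein kinases. Each kinase was run at an ATP concentration approximating its ATP Km. Results are % mean residual activity versus control assays without compound (n = 3 ± SD).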

[9] = target: Myosin light chain kinase, smooth muscle (Homo sapiens) (UniProt Q15746); assay: Inhibition of smooth muscle MLCK assessed as residual activity at 0.1 uM by Cherenkov counting relative to control in presence of 50 uM ATP; procedure, shortened: as §1
[10] = target: Fibroblast growth factor receptor 1 (Homo sapiens) (UniProt P11362); assay: Inhibition of FGFR1 assessed as residual activity at 0.1 uM by Cherenkov counting relative to control in presence of 20 uM ATP; procedure, shortened: as §2
Sequence of Fibroblast growth factor receptor 1 (Homo sapiens) (P11362 22-822 limits assumed): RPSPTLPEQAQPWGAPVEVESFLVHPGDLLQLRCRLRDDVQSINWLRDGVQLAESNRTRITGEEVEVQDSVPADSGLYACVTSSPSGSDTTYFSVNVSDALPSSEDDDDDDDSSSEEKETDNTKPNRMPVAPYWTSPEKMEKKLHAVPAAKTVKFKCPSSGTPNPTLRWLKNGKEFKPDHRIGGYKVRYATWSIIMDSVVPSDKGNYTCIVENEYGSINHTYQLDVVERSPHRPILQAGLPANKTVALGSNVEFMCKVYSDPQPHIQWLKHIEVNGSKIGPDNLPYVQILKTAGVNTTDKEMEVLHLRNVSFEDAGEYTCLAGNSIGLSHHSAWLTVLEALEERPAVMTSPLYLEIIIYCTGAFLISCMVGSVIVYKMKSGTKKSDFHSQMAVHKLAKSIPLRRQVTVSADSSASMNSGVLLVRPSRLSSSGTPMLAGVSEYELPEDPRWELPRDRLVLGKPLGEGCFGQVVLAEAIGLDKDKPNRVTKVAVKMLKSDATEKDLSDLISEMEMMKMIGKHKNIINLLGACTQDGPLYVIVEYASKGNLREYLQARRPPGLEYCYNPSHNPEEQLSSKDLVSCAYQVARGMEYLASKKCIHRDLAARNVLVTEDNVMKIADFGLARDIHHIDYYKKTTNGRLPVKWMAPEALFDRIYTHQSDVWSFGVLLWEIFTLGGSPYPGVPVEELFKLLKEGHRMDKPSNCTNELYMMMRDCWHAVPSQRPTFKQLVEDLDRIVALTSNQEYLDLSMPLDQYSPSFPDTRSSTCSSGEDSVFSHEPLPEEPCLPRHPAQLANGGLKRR

[11] = target: T1, Serine/threonine-protein kinase Chk1 (Homo sapiens) (UniProt O14757); assay: Inhibition of CHK1 assessed as residual activity at 10 uM by Cherenkov counting relative to control in presence of 20 uM ATP
T1 sequence (whole entry): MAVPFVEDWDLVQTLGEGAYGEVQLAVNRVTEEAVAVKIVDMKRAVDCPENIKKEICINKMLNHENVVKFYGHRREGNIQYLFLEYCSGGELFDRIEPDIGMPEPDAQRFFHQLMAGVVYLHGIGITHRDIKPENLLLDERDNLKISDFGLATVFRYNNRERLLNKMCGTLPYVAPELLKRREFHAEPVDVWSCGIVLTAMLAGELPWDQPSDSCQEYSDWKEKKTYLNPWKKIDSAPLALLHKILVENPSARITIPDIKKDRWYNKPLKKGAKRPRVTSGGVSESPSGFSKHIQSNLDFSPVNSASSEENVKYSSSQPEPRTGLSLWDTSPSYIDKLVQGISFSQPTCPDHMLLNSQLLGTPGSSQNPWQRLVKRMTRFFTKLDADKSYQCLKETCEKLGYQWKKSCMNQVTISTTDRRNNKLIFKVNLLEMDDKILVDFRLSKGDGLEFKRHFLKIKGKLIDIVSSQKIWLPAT
Procedure, shortened: (§3)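 Single-point profiling at 10 µM in a panel of 78 protein kinases. Kinase activity is expressed as a percentage relative to control assays without compound.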

[12] = target: T2, Inhibitor of nuclear factor kappa-B kinase subunit beta (Homo sapiens) (UniProt O14920); assay: Inhibition of IKK-beta assessed as residual activity at 10 uM by Cherenkov counting relative to control in presence of 5 uM ATP; procedure, shortened: as §3
T2 sequence (whole entry): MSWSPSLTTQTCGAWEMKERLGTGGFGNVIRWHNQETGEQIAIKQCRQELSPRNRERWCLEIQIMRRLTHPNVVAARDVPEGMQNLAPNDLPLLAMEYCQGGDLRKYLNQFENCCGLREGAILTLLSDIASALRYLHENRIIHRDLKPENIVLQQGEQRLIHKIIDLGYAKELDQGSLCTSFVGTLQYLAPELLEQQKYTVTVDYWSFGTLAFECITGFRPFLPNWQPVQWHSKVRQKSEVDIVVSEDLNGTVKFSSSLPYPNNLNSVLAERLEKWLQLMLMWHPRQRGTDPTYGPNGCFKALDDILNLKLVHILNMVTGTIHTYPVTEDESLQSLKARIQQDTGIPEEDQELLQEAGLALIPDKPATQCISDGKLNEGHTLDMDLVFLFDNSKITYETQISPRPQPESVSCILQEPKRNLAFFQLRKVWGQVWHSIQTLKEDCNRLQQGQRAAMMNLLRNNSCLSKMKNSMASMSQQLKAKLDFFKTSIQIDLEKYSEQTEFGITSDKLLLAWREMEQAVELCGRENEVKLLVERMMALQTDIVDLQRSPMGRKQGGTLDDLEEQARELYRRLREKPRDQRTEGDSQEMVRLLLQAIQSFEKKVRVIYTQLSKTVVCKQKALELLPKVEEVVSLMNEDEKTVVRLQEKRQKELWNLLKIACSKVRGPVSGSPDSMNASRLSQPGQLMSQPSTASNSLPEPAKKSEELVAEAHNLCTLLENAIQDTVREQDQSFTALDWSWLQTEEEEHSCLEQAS

[13] = target: SRSF protein kinase 1 (Homo sapiens) (UniProt Q96SB4); assay: Inhibition of SRPK1 assessed as residual activity at 10 uM by Cherenkov counting relative to control in presence of 50 uM ATP
Sequence of SRSF protein kinase 1 (Homo sapiens) (Q96SB4 whole entry): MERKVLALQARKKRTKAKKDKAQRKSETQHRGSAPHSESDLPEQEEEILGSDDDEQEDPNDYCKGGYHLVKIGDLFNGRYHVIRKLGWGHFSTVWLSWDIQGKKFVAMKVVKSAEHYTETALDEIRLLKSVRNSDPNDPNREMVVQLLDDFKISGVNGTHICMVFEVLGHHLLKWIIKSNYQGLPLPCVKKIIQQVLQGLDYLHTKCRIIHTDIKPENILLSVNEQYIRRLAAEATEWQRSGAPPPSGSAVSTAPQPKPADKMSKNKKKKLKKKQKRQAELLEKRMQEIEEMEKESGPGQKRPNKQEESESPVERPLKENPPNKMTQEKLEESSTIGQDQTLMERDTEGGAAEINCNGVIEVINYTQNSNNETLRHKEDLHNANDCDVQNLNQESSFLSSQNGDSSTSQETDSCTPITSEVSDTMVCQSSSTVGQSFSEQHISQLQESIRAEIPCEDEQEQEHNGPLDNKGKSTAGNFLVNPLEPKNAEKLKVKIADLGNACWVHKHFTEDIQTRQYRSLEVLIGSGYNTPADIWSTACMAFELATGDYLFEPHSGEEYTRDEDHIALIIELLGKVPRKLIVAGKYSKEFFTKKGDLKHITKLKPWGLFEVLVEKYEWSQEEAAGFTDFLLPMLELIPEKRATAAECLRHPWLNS
Procedure, shortened: (§4)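 Single-concentration profiling at 10 μM in a 78-kinase panel. Kinase activity is expressed as a percentage of control assays run without compound.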

[14] = target: Proto-oncogene tyrosine-protein kinase Src (Homo sapiens) (UniProt P12931); assay: Inhibition of Src assessed as residual activity at 10 uM by Cherenkov counting relative to control in presence of 50 uM ATP; procedure, shortened: as §4
[15] = target: Fibroblast growth factor receptor 1 (Homo sapiens) (UniProt P11362); assay: Inhibition of FGFR1 assessed as residual activity at 10 uM by Cherenkov counting relative to control in presence of 20 uM ATP; procedure, shortened: as §3

Row | Activity [1] [%] | Activity [2] [%] | inhibition [3] [%] | inhibition [4] [%] | Activity [5] [%] | Activity [6] [%] | Activity [7] [%] | Activity [8] [%] | Activity [9] [%] | Activity [10] [%] | Activity [11] [%] | Activity [12] [%] | Activity [13] [%] | Activity [14] [%] | Activity [15] [%] | Structure (SMILES)
1 | 86 | 46 | 54 | 86 | 97 | 103 | 97 | 98 | 93 | 50 |  |  |  |  |  | COc1ccc(/C=C/C(=O)Nc2cc(-c3[nH]c([S+](C)[O-])nc3-c3ccc(F)cc3)ccn2)c(OC)c1 (stereo not given)
2 |  |  |  |  |  |  |  |  |  |  | 102 | 103 | 86 | 90 | 95 | CC(C)c1noc(-c2ccc(F)cc2)c1-c1ccncc1
3 |  |  |  |  |  |  |  |  |  |  | 91 | 103 | 81 | 72 | 81 | CC(C)c1onc(-c2ccc(F)cc2)c1-c1ccncc1
4 | 86 | 33 | 83 | 76 | 84 | 110 | 84 | 92 | 82 | 50 |  |  |  |  |  | COc1ccc(/C=C/C(=O)Nc2cc(-c3[nH]c(SC)nc3-c3ccc(F)cc3)ccn2)c(OC)c1
